pKi: −log10 of the molar value.
Tests used:
[1] = Inhibitory activity of compound against […] inosine-adenosine-guanosine nucleoside hydrolase (IAG-NH) from Trypanosoma brucei
Outline: (§1)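 Values are inhibition constants (Ki) against the nucleoside hydrolases: nonspecific inosine-uridine NH from *Crithidia fasciculata* and purine-specific inosine-adenosine-guanosine NH from *Trypanosoma brucei brucei*.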

[2] = Inhibitory activity of compound against inosine-uridine nucleoside hydrolase (IU-NH) from crithidia fasciculata; outline: as §1
[3] = target: T1, Purine nucleoside phosphorylase (Bos taurus, UniProt P55859); experiment: Inhibitory activity of compound against bovine purine nucleoside phosphorylase (PNP)
T1 sequence (P55859 whole entry): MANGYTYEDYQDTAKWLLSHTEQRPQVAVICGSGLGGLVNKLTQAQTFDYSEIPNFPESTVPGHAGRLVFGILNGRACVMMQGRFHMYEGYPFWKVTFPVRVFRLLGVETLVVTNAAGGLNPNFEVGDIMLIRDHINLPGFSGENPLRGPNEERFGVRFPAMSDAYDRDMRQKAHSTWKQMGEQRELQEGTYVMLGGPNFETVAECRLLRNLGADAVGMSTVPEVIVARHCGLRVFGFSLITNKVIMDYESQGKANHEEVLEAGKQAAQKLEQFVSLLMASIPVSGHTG

[4] = target: T2, Purine nucleoside phosphorylase (Homo sapiens, UniProt P00491); experiment: Inhibitory activity of compound against human purine nucleoside phosphorylase (PNP)
T2 sequence (P00491 whole entry): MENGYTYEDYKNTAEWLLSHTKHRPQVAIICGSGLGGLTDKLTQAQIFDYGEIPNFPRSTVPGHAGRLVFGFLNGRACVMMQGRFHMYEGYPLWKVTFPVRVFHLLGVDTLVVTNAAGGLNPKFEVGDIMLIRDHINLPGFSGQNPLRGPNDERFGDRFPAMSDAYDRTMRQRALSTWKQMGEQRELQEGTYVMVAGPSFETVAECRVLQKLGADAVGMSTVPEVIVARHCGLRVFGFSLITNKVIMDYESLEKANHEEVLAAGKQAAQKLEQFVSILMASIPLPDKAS

[5] = target: T3, Purine nucleoside phosphorylase (Bos taurus) (UniProt P55859)
T3 sequence (whole entry): T1 sequence (P55859 whole entry)

[6] = target: T4, Purine nucleoside phosphorylase (Homo sapiens) (UniProt P00491)
T4 sequence (whole entry): T2 sequence (P00491 whole entry)

Nc1[nH]cnc2c(C3N[C@H](CO)[C@H](O)[C@@H]3O)cnc1-2 (stereo partly specified)
pKi [1]: 9.05 | pKi [2]: 8.14

NC(=O)c1[nH]cc(C2N[C@H](CO)[C@H](O)[C@@H]2O)c1N (stereo partly specified)
pKi [1]: 7.64 | pKi [2]: 8.52

Nc1nc2c([C@@H]3N[C@H](CO)[C@@H](O)[C@H]3O)c[nH]c2c(=O)[nH]1
pKi [3]: 10.52 | pKi [4]: 10.54 | K6 [5]: 0.00019 s⁻¹ | K6 [6]: 0.0015 s⁻¹

OC[C@H]1N[C@@H](c2n[nH]c3c(O)ncnc23)[C@H](O)[C@@H]1O
pKi [3]: 10.38 | pKi [4]: 9.98 | pKi [1]: 4.86 | pKi [2]: 5.80 | K6 [5]: 0.021 s⁻¹ | K6 [6]: 0.013 s⁻¹

Nc1ncnc2c(C3N[C@H](CO)[C@H](O)[C@@H]3O)n[nH]c12 (stereo partly specified)
pKi [1]: 4.85 | pKi [2]: 6.82

NC(=O)c1[nH]nc(C2N[C@H](CO)[C@H](O)[C@@H]2O)c1N (stereo partly specified)
pKi [3]: 10.22 | pKi [4]: 10.02 | pKi [1]: 5.43 | pKi [2]: 5.32 | K6 [5]: 0.019 s⁻¹

O=c1[nH]cnc2c([C@@H]3N[C@H](CO)[C@@H](O)[C@H]3O)c[nH]c12 [FORODESINE]
pKi [3]: 10.64 | pKi [1]: 7.62 | pKi [2]: 7.38 | K6 [5]: 4e-05 s⁻¹ | K6 [6]: 0.0015 s⁻¹
